Measurements collected from several papers.
HTR2A: 5-hydroxytryptamine receptor 2A (HTR2A, Homo sapiens, UniProt P28223)
SPHK1: Sphingosine kinase 1 (SPHK1, Homo sapiens, UniProt Q9NYA1)
SIGMAR1: Sigma non-opioid intracellular receptor 1 (SIGMAR1, Homo sapiens, UniProt Q99720)
PPO3: PPO3 (Agaricus bisporus, UniProt C7FF04)
HRH4: Histamine H4 receptor (HRH4, Homo sapiens, UniProt Q9H3N8)
OPRK1: Kappa-type opioid receptor (OPRK1, Homo sapiens, UniProt P41145)
SLC10A1: Hepatic sodium/bile acid cotransporter (SLC10A1, Homo sapiens, UniProt Q14973)

Cc1nc2n(c(=O)c1CCN)CCCC2  Ki (HTR2A; ligand displacement, radioligand; cell membranes): > 10 µM
CCCCN1CCC(COC(=O)c2ccc(N)c(OCF)c2)CC1  Ki (HTR2A; cell-free assay, radioligand): > 10 µM
Cn1cc(-c2ccncc2)c(-c2ccc(OCc3ccc4ccccc4n3)cc2)n1  Ki (Vesicular acetylcholine transporter (SLC18A3, Homo sapiens, UniProt Q16572); ligand displacement, radioligand): > 1 µM
CC[C@H](C)[C@H](NC(=O)[C@H](CCC(=O)O)NC(=O)[C@H](CC(=O)O)NC(=O)CNC(=O)[C@H](CC(C)C)NC(=O)[C@H](CCCNC(=N)N)NC(=O)[C@H](CCCNC(=N)N)NC(=O)[C@H](CC(C)C)NC(=O)CNC(=O)[C@H](CCC(N)=O)NC(=O)[C@@H](NC(=O)[C@H](CCSC)NC(=O)[C@H](Cc1c[nH]c2ccccc12)NC(=O)[C@@H](NC(=O)[C@H](CCC(=O)O)NC(=O)[C@@H]1CCCN1C(=O)[C@H](CCCNC(=N)N)NC(C)=O)[C@@H](C)CC)[C@@H](C)O)C(=O)N[C@@H](CC(N)=O)C(=O)N[C@@H](C)C(=O)N[C@@H](Cc1ccc(O)cc1)C(=O)N[C@@H](Cc1ccc(O)cc1)C(=O)N[C@@H](C)C(=O)N[C@@H](CCCNC(=N)N)C(N)=O  Ki (Bcl-2-like protein 1 (BCL2L1, Homo sapiens, UniProt Q07817); ligand displacement, FP): 2.4 µM
Cc1nc[nH]c(=O)c1CCN1CCC(c2noc3cc(F)ccc23)CC1  Ki (HTR2A; ligand displacement, radioligand; cell membranes): 0.00186 µM
O=C1c2ccccc2CCN1CCCCN1CCN(c2cccc(Cl)c2Cl)CC1  Ki (HTR2A; ligand displacement, radioligand): 0.039 µM
[H]/N=C(\N)N1CCC[C@H]1c1nc(-c2ccc(OCC=Cc3ccc(C(F)(F)F)cc3)c(C(F)(F)F)c2)no1  Ki (SPHK1; enzyme activity, inhibitor): 12 µM
COc1ccccc1N1CCN(CCCCNC(=O)c2cc3cc(OCCOCCOCCF)ccc3[nH]2)CC1  Ki (SIGMAR1; cell-free assay): > 10 µM
C[C@@H]1Cc2ccccc2N1C(=O)NCCCCN(C)[C@@H]1Cc2cccc3[nH]c(=O)n(c23)C1  Ki (HTR2A; ligand displacement, radioligand): 2.71 µM
Nc1nc(N)c(N=Nc2ccccc2[N+](=O)[O-])c(N)n1  Ki (PPO3; enzyme activity, inhibitor): 5.66 µM
OCCCN1CC[C@@H]2C[C@H]1c1cc(-c3ccc(C(F)(F)F)cc3)ccc12  Ki (HRH4; ligand displacement, radioligand): 5.51 µM
O[C@@H]1[C@H](O)[C@@H]2C[C@@H]2[C@H]1n1cnc2c(NCc3cccc(Cl)c3)nc(C#Cc3ccc(F)c(F)c3)nc21  Ki (OPRK1; cell-free assay): > 10 µM
CCCn1nc(C(=O)N2CCCCC2)c2c1CCC(NCCCNC)C2 (centres unmarked)  Ki (SIGMAR1; ligand displacement, radioligand): > 10 µM
CNC(=O)[C@@]12C[C@@H]1[C@@H](n1cnc3c(NC)nc(C#Cc4ccc(Br)s4)nc31)[C@H](O)[C@@H]2O  Ki (OPRK1; cell-free assay): > 10 µM
Cc1ccc(C(C)C)cc1NC(=O)COC(=O)c1ccc(O)cc1O  Ki (PPO3; enzyme activity, inhibitor): 0.188 µM
Nc1nc(N)c(N=Nc2ccccc2[N+](=O)[O-])c(Cl)n1  Ki (PPO3; enzyme activity, inhibitor): 3.6 µM
COc1cc2c(cc1OC)CN(CCCCn1ccc3c(OC)cccc31)C2  Ki (SIGMAR1; ligand displacement, radioligand; cell membranes): 0.149 µM
CCCn1nc(C(=O)N2CCCCC2)c2c1CCC(NCc1ccc(S(N)(=O)=O)cc1)C2 (centres unmarked)  Ki (SIGMAR1; ligand displacement, radioligand): > 10 µM
CCOC(=O)[C@H](CCSC)NC(=O)c1ccc(C2CC2)c(Cc2ccc(F)cc2)n1  Ki (Cannabinoid receptor 1 (CNR1, Homo sapiens, UniProt P21554); ligand displacement, radioligand; cell membranes): 0.07 µM
O=C(c1cccc(/N=N/c2cccc(OCCCN3CCCCC3)c2)c1)N1CCCC1  Ki (HRH4; ligand displacement, radioligand): > 10 µM
CCCn1nc(C(=O)N2CCCCC2)c2c1CCC(N1CCC(c3ccncc3)CC1)C2 (centres unmarked)  Ki (SIGMAR1; ligand displacement, radioligand): > 10 µM
COc1ccc(N=Nc2c(N)nc(N)nc2Cl)cc1  Ki (PPO3; enzyme activity, inhibitor): 7.05 µM
Cc1ccc(CN(C)CC(=O)N2CCCN(Cc3ccc(Cl)cc3)CC2)c(Cl)c1  Ki (OPRK1; cell-free assay): 7.59 µM
CCCn1nc(C(=O)N2CCCCC2)c2c1CCC(Nc1ccc(N3CCCCC3)cc1)C2 (centres unmarked)  Ki (SIGMAR1; ligand displacement, radioligand): > 10 µM
CNC(=O)[C@@]12C[C@@H]1[C@@H](n1cnc3c(NCCCO)nc(C#Cc4ccc(Cl)s4)nc31)[C@H](O)[C@@H]2O  Ki (OPRK1; cell-free assay): > 10 µM
Cc1nc2n(c(=O)c1CCN1CCCCC1)CCCC2  Ki (HTR2A; ligand displacement, radioligand; cell membranes): ~5 µM
CCCn1nc(C(=O)N2CCCCC2)c2c1CCC(NCCCN1CCCC1=O)C2 (centres unmarked)  Ki (SIGMAR1; ligand displacement, radioligand): > 10 µM
CCCc1ccc(CCc2ccc(-c3noc([C@@H]4CCCN4C(=N)N)n3)cc2C(F)(F)F)cc1  Ki (SPHK1; enzyme activity, inhibitor): 17 µM
Cc1ccc(N=Nc2c(N)nc(N)nc2Cl)cc1  Ki (PPO3; enzyme activity, inhibitor): 5.87 µM
CNC(=O)[C@@]12C[C@@H]1[C@@H](n1cnc3c(NCc4cccc(Cl)c4)nc(C#Cc4ccc(F)cc4)nc31)[C@H](O)[C@@H]2O  Ki (OPRK1; cell-free assay): > 10 µM
O=C1NC(=O)C(c2ccccc2)(c2ccc(OCCCN3CCCCC3)cc2)N1 (centres unmarked)  Ki (HRH4; ligand displacement, radioligand; cell membranes): > 100 µM
CCOC(=O)[C@@]12C[C@@H]1[C@@H](n1cnc3c(NC)nc(C#Cc4ccc(Cl)s4)cc31)[C@H](O)[C@@H]2O  Ki (OPRK1; cell-free assay): > 10 µM
COc1ccc2c(ccn2CCCCN2CCc3cc(OC)c(OC)cc3C2)c1  Ki (SIGMAR1; ligand displacement, radioligand; cell membranes): 0.45 µM
CNC(=O)[C@@]12C[C@@H]1[C@@H](n1cnc3c(NCc4cccc(Cl)c4)nc(C#Cc4ccccc4Cl)nc31)[C@H](O)[C@@H]2O  Ki (OPRK1; cell-free assay): > 10 µM
COc1ccccc1Oc1c(NS(=O)(=O)c2ccc(C(C)(C)C)cc2)nc(-c2ncccn2)nc1OCCO  Ki (SLC10A1; transporter uptake, inhibitor): 145 µM
CCCn1nc(C(=O)N2CCCCC2)c2c1CCC(NCCNC(=N)N)C2 (centres unmarked)  Ki (SIGMAR1; ligand displacement, radioligand): > 10 µM
CC(C)C(=O)Nc1ccc([N+](=O)[O-])c(C(F)(F)F)c1  Ki (SLC10A1; transporter uptake, inhibitor): 113 µM
CNc1nc(C#Cc2ccccc2)nc2c1ncn2[C@H]1[C@H](O)[C@H](O)[C@@H]2C[C@@H]21  Ki (OPRK1; cell-free assay): > 10 µM
CC(=O)Nc1ccc(N=Nc2c(N)nc(N)nc2Cl)cc1  Ki (PPO3; enzyme activity, inhibitor): 7.84 µM
CCCn1nc(C(=O)N(C)C)c2c1CCC(NCc1ccc(OC)cc1OC)C2 (centres unmarked)  Ki (SIGMAR1; ligand displacement, radioligand): > 10 µM
CNc1nc(C#Cc2ccc(Cl)s2)nc2c1ncn2[C@H]1[C@H](O)[C@H](O)[C@]2(C(=O)OC(C)C)C[C@H]12  Ki (OPRK1; cell-free assay): > 10 µM
